FAS TE block – FAS thioesterase (human) inhibition; inhibition, % at 15 µM; AID 602261; recombinant FAS-TE, OMFH fluorogenic substrate, fluorescence endpoint; 360,000 compounds, 0.67% hits;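 active = compounds whose normalised, plate-corrected inhibition of enzyme fluorescence in the single-dose primary screen is 50% or more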;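 also: 0% = DMSO with enzyme and 100% = substrate without enzyme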
ADAM10 inh – ADAM10 inhibition, QFRET primary screen; recombinant ADAM10, EDANS/DABCYL FRET peptide cleavage, 3 h; inhibition, % at 7 µM; AID 720582; 370,000 compounds, 0.62% hits;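 active = inhibition above a per-campaign cutoff equal to the mean of compounds falling between control-based bounds plus 3 SD, cut at about 20% in these data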;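 also: 0% = DMSO wells while the 100% control is not disclosed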
ADAM17 inh – ADAM17 inhibition, QFRET primary screen. recombinant ADAM17, EDANS/DABCYL FRET peptide cleavage. inhibition, % at 6.95 µM. 370,000 compounds, 0.83% hits. AID 720648;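 active = inhibition above the mean of compounds lying between control limits plus 3 SD, set per campaign, cut at about 8.5% in these data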;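 also: 0% = DMSO-only wells as the low control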
Target sequence (P78536 215-824 limits assumed): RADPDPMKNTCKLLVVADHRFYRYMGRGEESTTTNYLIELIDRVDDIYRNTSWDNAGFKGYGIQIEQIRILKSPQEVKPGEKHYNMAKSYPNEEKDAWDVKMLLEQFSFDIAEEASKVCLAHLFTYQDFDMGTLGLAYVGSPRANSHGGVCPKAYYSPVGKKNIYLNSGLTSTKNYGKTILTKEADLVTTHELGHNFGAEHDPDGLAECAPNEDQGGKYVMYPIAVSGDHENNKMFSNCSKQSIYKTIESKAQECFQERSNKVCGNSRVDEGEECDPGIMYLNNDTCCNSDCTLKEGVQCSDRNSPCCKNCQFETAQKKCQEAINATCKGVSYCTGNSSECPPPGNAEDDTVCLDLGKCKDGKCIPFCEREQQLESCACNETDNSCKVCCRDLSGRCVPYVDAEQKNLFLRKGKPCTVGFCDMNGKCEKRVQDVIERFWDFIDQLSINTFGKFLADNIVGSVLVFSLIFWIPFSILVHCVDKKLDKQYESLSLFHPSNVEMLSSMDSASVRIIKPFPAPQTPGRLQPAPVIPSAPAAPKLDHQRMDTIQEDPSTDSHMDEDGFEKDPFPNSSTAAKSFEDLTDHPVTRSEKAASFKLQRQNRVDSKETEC
SENP1 inh – SENP1 (human) catalytic domain inhibition; inhibition, % at 10 µM; recombinant SENP1 catalytic domain, CyPet-SUMO1-YPet FRET cleavage; 360,000 compounds, 0.21% hits;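 active = inhibition at least 30% at 10 µM, raw YFP signal under a set limit, fluorescence ratio 0.5 to 1.5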;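 also: 0% = enzyme with DMSO and 100% = no enzyme wells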
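Test system: hSENP1 catalytic domain, recombinant; Amount: 20 pM final SENP1 enzyme; Medium: Tris pH 8 buffer plus EDTA, NaCl, BME, BSA, NP40, catalase; Schedule: 50 min enzyme reaction, room temperature, light-protected; Technique: FRET fluorescence in CFP and YFP emission channels; Controls: no-enzyme wells low, DMSO-plus-enzyme wells high control.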
ADAM10 confirm – confirmation of inhibitors of human ADAM10; shares compounds with ADAM10 inh; ADAM10 QFRET peptide cleavage, EDANS fluorescence; inhibition, % at 6.95 µM; 2,100 compounds, 1% hits;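 active = inhibition above about 20% chosen separately for each screening run, limit read from the data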;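 also: 0% = DMSO wells and 100% = marimastat wells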
ADAM17 counter – inhibits human ADAM17 in ADAM10 exosite counter-screen. shares compounds with ADAM10 inh. inhibition, % at 6.95 µM. 2,100 compounds, 0.5% hits. AID 743214. ADAM17 QFRET peptide cleavage, EDANS fluorescence;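 active = mean triplicate inhibition above the solvent-only control wells' mean plus 3 SD, cut at about 12% in these data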;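 also: 0% = DMSO wells and 100% = marimastat wells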
* = called active by the depositor; i = inactive; / = not tested or not shown; ! = not confirmed by another sample. Hits are enriched below; roughly 1.9% of the tested compounds scored in any of these assays.

SMILES	FAS TE block	ADAM10 inh	ADAM17 inh	SENP1 inh	ADAM10 confirm	ADAM17 counter
COc1ccc(C(=O)N2CCN(Cc3ccccc3)CC2)cc1[N+](=O)[O-]	0.9	6.4	0.2	1.2	/	/
CCOP(=O)(OCC)C(NC(=O)Nc1ccc(Cl)c(Cl)c1)c1ccccc1 (configuration not stated)	36.2	22.0*	7.7	0.9	0.3	0.7
COc1ccccc1-c1ccc2c(c1)C(C)(Cc1cc(Cl)ccc1C(F)(F)F)C(=O)N2 (configuration not stated)	26.7	21.2*	7.1	0.1	4.5	1.4
Brc1ccccc1OCCOCCOc1cccc2cccnc12	-2.1	-4.2	-4.0	1.6	/	/
C#CCNC(=O)C[C@@H]1C(=O)N(Cc2ccc(OC)cc2)/C2=C/CCCCC[C@@]21C(=O)OCC	/	-6.2	-4.6	/	/	/
COC(=O)[C@]12C[C@H](CC(=O)NCCCCc3ccccc3)C(=O)N(Cc3ccco3)C1=C[C@H](C1CCCC1)O[C@@H]2C	/	16.2	1.2	/	/	/
O=C(Nc1ccc2c(c1)nc1n2CCOC1)C1CCCCC1	-7.0	-74.8	-2.6	-2.3	/	/
COC(=O)[C@]12C[C@H](CC(=O)NCCCN3CCCC3=O)C(=O)N(Cc3ccc(Cl)cc3Cl)C1=C[C@H](C(C)C)O[C@@H]2C1CC1	/	3.8	-1.4	/	/	/
CN1C(=O)c2cc(NS(=O)(=O)c3ccc(F)cc3)ccc2OC[C@H]2O[C@@H](CC(=O)NCC(F)(F)F)CC[C@@H]21	/	26.3*	-18.4	/	13.1	2.5
CCCC1=Nc2cc(C(=O)NCCCOC(C)C)ccc2Sc2ccccc21	10.2	21.4*	8.3	1.9	6.5	1.6
Oc1[nH]c2ccccc2c1N=Nc1ccccc1	-40.4	10.5	3.7	-21.7	/	/
O=C(Nc1ccc(Br)cc1)OCCN1CCCC12CCC(c1ccccc1)CC2 (configuration not stated)	/	3.7	-1.1	/	/	/
CC1=NNC(=O)/C1=C\c1cn(-c2ccccc2)nc1-c1ccccc1	-2.1	23.9*	16.1*	2.2	6.2	1.6
COCCCN1C(=O)[C@H](CC(=O)N2CCN(C(=O)C3CC3)CC2)[C@]2(C(=O)OC)CCCCC=C12	/	0.7	-0.4	/	/	/
O=C(NNC(=O)c1cc(-c2ccc(Cl)cc2)nc2ccccc12)c1csc(N2CCOCC2)n1	17.7	28.7*	7.0	2.5	12.2	4.8
O=C1C=C(c2ccc3ncccc3c2)C[C@@H](c2ccc(Cl)cc2)C1	23.0	20.2*	5.5	-1.4	1.6	0.2
COc1ccc(C(=O)Nc2ccccc2N2CCCC2)cc1	2.6	7.8	2.5	4.8	/	/
Clc1ccccc1-c1nc(-c2ccc(Br)o2)no1	24.9	-8.8	-5.3	-1.3	/	/
CCOC(=O)Nc1ccc2c(c1)N(C(=O)OCCN(C)C)c1ccccc1CC2	-4.7	51.0*!	-11.0	-1.9	2.3	0.4
CCOC(=O)[C@H]1[C@H]2COc3ccc(C)cc3[C@@H]2N2C(=O)c3ccc(C)cc3NC(=O)[C@@]12C	13.7	0.7	-3.1	0.0	/	/
CC(C)(C)OC(=O)N1CCC[C@@H]1CO	-1.6	/	/	0.3	/	/
CC(C)(C)OC(=O)N(Cc1ccccc1)Cc1ccccc1OCc1cccc(NC(=O)C2CCC2)c1	19.1	-7.6	-2.9	-1.0	/	/
Cc1ccc(C)c(OCc2cc(C(=O)NC(c3ccccn3)C(F)(F)F)no2)c1 (configuration not stated)	30.9	21.0*	6.4	-0.2	4.2	1.6
COc1cccc(S(=O)(=O)Nc2ccc(C(O)(C(F)(F)F)C(F)(F)F)cc2)c1	10.2	20.3*	3.3	2.1	-1.7	0.5
O=C(N/N=C/c1c(Nc2cccc(C(F)(F)F)c2)nc2ccccn2c1=O)c1ccccc1[N+](=O)[O-]	7.0	31.6*	1.0	-14.1	-0.2	-0.1
SMILES	FAS TE block	ADAM10 inh	ADAM17 inh	SENP1 inh	ADAM10 confirm	ADAM17 counter
CCCC(=O)OC12CCCN(C1)/C(=C/c1ccc(C#N)cc1)C2 (configuration not stated)	/	-14.7	-2.8	/	/	/
COC(=O)C[C@H]1CC[C@@H]2[C@@H](COc3ccc(NC(=O)Nc4cccc(C)c4)cc3C(=O)N2C)O1	/	-5.2	-3.4	/	/	/
O=C(Nc1ccc(OC(F)F)c(Cl)c1)C(c1ccccc1)c1ccccc1	46.4	27.6*	14.3*	3.3	7.2	3.6
Fc1ccc(NC(=S)Nc2cc(-c3ccccc3)[nH]n2)cc1Cl	20.4	21.6*	5.2	-0.5	10.2	2.7
O=c1[nH]c2cc(C(F)(F)F)ccc2n1-c1cc(C(F)(F)F)ccc1O	20.5	20.4*	2.6	2.3	-0.2	-0.5
O=C(/C=C/c1ccco1)NC(=S)Nc1ccccc1	7.9	22.9*	4.6	-3.0	3.2	1.4
COc1ccc(CC(=O)N/N=C/c2cccn2-c2ccc([N+](=O)[O-])cc2)cc1OC	22.0	21.1*	7.6	-2.3	0.0	-0.1
CCN(c1ccc(NC(=O)COC(=O)CCc2cc(OC)c(OC)c(OC)c2)cc1)C(C)C	2.4	21.2*	0.2	1.5	1.2	0.4
O=C(OCc1ccccc1Cl)c1cc([N+](=O)[O-])ccc1N1CCOCC1	36.0	19.9*	7.7	-1.3	2.9	0.5
COc1ccc(/C=C2\CC3(OC(=O)c4ccccc4)CCCN2C3)cc1 (configuration not stated)	/	11.1	7.2	/	/	/
COc1ccc(CC(=O)NNC(=O)CSc2nnc(Cc3ccc(OC)cc3)n2-c2ccccc2)cc1	-4.3	1.1	0.4	0.1	/	/
Oc1ccc(Cl)c(CN2CCN(c3ncc(Cc4ccccc4)cn3)CC2)c1	/	24.8*	14.4*	3.8	5.5	2.8
Cc1ccc(C2(c3ccccc3)NC(=O)N(CC(=O)NCc3ccccc3)C2=O)cc1C (configuration not stated)	20.5	22.9*	8.2	1.5	3.0	0.7
CCOC(=O)c1c(C)[nH]c(C)c1C(=O)COC(=O)/C=C/c1cccc(F)c1	-0.7	11.7	3.6	1.2	/	/
COc1ccccc1C(CCN(Cc1cccs1)C(C)=O)c1ccco1 (configuration not stated)	0.0	0.4	-4.1	-6.8	/	/
CCOC(=O)COc1ccc2ccccc2c1/C=C/[N+](=O)[O-]	5.0	-13.0	-4.0	2.3	/	/
Cc1nn(C)c(C(=O)N/N=C/c2cccc(Oc3ccccc3)c2)c1Br	27.0	23.8*	0.7	-0.5	2.6	1.0
CC(=O)Nc1ccc2c(c1)nc1n2CCOC1	-4.3	83.8*	-1.2	2.2	0.9	0.2
O=C(Nc1ccc(Nc2ccccc2)cc1)c1ccc(Cl)cc1[N+](=O)[O-]	22.5	17.1	7.7	2.0	/	/
O=C(CN1CCN(Cc2ccccc2Cl)CC1)N/N=C\c1ccccc1F	/	-4.7	-3.3	/	/	/
O=C1[C@H]2[C@@H](c3ccc(F)cc3)N3C(=O)N(c4cccc(Br)c4)C(=O)[C@@]3(Cc3ccc(Cl)cc3)[C@H]2C(=O)N1C1CCCCC1	34.9	12.6	-0.6	3.1	/	/
O=C(N[C@H](C(=O)N1CCC[C@H]1C(=O)NCc1ccccc1)c1ccccc1)C1CCCC1	/	-1.1	-2.4	/	/	/
